PfGluPho inh: PfG6PD (Plasmodium falciparum) enzyme inhibition. actives 0.78% (n = 350,000). AID 504690. inhibition, % at 20 µM. PfGluPho enzyme, NADPH resazurin-diaphorase fluorescence;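 active means inhibition reaching at least a set limit at 20 µM in the primary screen, cut at about 59% in these data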
G6PDH counter: counter-screen for G6PDH assay hits: L. mesenteroides G6PDH inhibition | Purified L. mesenteroides G6PDH, diaphorase/resazurin coupled fluorescence, 45 min | inhibition, % at 5 µM | actives 0.12% (n = 200,000); in the data active means inhibition above about 50%
HKDC1 inh: HKDC1 (human) hexokinase inhibition. recombinant HKDC1, G6PDH/diaphorase resazurin coupled fluorescence. inhibition, % at 20 µM. actives 0.16% (n = 340,000). AID 493160;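 active means inhibition above about 35% when tested at 20 µM, limit read from the data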
Target sequence (Q2TB90 whole entry, looked up): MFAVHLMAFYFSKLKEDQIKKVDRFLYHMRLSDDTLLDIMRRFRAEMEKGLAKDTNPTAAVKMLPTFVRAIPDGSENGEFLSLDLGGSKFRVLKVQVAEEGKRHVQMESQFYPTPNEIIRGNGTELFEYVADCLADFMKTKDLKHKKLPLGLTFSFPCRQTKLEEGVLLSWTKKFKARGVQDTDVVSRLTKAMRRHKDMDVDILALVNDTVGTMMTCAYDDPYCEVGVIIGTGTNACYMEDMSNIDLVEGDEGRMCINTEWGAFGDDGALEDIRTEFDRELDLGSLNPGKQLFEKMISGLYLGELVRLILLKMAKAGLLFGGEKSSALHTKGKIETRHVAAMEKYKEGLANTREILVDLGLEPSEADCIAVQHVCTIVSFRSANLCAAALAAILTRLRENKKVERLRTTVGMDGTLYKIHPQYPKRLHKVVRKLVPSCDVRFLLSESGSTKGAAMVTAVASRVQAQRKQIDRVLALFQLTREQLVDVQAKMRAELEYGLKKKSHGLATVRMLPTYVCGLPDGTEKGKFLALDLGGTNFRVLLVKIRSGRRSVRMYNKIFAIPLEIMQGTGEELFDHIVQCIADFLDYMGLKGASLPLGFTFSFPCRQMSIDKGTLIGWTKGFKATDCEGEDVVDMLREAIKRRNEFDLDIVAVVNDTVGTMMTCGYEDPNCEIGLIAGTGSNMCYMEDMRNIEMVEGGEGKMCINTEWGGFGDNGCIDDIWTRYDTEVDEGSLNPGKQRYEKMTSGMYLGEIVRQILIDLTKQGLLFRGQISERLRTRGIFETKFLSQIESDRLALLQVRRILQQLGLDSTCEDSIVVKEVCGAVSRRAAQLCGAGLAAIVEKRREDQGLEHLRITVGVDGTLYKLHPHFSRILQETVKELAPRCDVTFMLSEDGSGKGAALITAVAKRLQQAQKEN
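Assay system: in-house recombinant HK5 (HKDC1) enzyme. Input: HKDC1 at 5 µg/mL. Medium: Tris pH 8.0 buffer with MgCl2, Tween-20, BSA, BME. Dosing: single 20 µM dose. Schedule: 90 min reaction incubation at room temperature, dark. Signal: resazurin-to-resorufin fluorescence via G6PDH and diaphorase coupling, 525/613 nm. Controls: DMSO-enzyme wells negative, buffer-substituted wells positive.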
Diaphorase inh: inhibits diaphorase or chemically oxidizes, flagging diaphorase assay artifacts | inhibition, % at 20 µM | AID 1217 | diaphorase resazurin-to-resorufin fluorescence, NADH, 16 min; bacterial (C. kluyveri) enzyme, not human | actives 0.69% (n = 190,000);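 active means primary screen inhibition at 20 µM above a set limit, cut at about 50% in these data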
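controls = No-NADH positive control and DMSO neutral control | system = Clostridium kluyveri diaphorase enzyme | timing = reaction incubation of 16 min at room temperature | signal = resorufin fluorescence 544/590 nm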
PfG6PD confirm: confirmation of Plasmodium falciparum G6PD inhibitors; shares compounds with PfGluPho inh; recombinant PfGluPho, NADPH-diaphorase-resazurin fluorescence; actives 34% (n = 2,400); inhibition, % at 20 µM;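 active means inhibition of at least 50% at 20 µM in any single replicate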
Diaphorase 10uM: diaphorase inhibition or oxidation at 10 uM NADPH; shares compounds with PfGluPho inh; diaphorase-coupled resazurin reduction, fluorescence, NADPH 10 uM; inhibition, % at 20 µM; actives 39% (n = 820); AID 504862;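 active means average inhibition reaching 50% or more with the compound at 20 µM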;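 further: resorufin red fluorescence formed as diaphorase reduces resazurin using NADPH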
Diaphorase 30uM: counter-screen for P. falciparum G6PD inhibitors: diaphorase inhibitors, oxidizers; actives 29% (n = 820); inhibition, % at 20 µM; shares compounds with PfGluPho inh; Diaphorase/resazurin coupled assay, resorufin fluorescence, 30 uM NADPH;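 active means inhibition averaging 50% or more, tested at 20 µM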
A number is an active result; 0 = inactive; - = not tested or not shown. Shown are actives, neighbours in structure and some others; about 1.2% of the full set was active somewhere.

SMILES	PfGluPho inh	G6PDH counter	HKDC1 inh	Diaphorase inh	PfG6PD confirm	others
Cc1occc1C(=O)N1CCC2(CCCN(Cc3ccc(F)c(F)c3)C2)C1 (centres undefined)	0	-	0	-	-
COc1ccc(NC(=O)Nc2nnc(-c3ccncc3)s2)cc1	0	0	0	0	-
CCN(CC)C(=O)CSc1nc2c(sc(=S)n2-c2ccccc2)c(=O)n1-c1ccc(OC)cc1OC	79	-	0	-	0
O=C(Nc1ccccc1)Nc1sccc1-c1nc2ccccc2s1	84	-	0	-	0
Oc1c(Cl)cc(Cl)c2c1NCCC2	78	0	0	64	0
O=C(O)c1cccc(NC(=S)N/N=C/c2cccc(O)c2)c1	0	0	0	0	-
Cc1ccc(NC(=O)CN2CCN(Cc3ccccc3)CC2)cc1F	0	-	0	-	-
CC(=O)Nc1ccc(C(=O)NCC2CCCCC2)cc1	0	-	0	-	-
CCOC(=O)C(=CNc1ccc(N2CCCCC2)c(S(=O)(=O)Nc2ccccc2OC)c1)C(=O)OCC	64.7	-	0	-	0
COc1cc(CC(=O)N2CCN(S(=O)(=O)c3ccc(C)cc3)CC2)cc(OC)c1OC	0	-	0	-	-
c1ccc(Cc2nnc(N3CCCCC3)c3ccccc23)cc1	0	0	0	0	-
Nc1[nH]c(=O)[nH]c(=O)c1N=Cc1ccccc1	131	-	0	-	98	Diaphorase 10uM=0;Diaphorase 30uM=0
O=C(CN1CCN(c2ccc(O)cc2)CC1)N1CCc2ccccc21	63	-	0	-	0
COc1ccccc1NC(=O)Nc1sccc1-c1nc2ccccc2s1	78	-	0	-	0
Cc1nc2ccccn2c1C(=O)NNC(=O)Nc1cccc(C(F)(F)F)c1	0	-	0	-	-
COc1cccc(C=Nc2cccnc2)c1O	-	0	-	0	-
Oc1ccc(C[C@H]2CNC(=S)N2CC2CCCN2C[C@H](Cc2ccc(O)cc2)N2C[C@H](Cc3ccccc3)N(CC3CCCCC3)C2=S)cc1 (some centres undefined)	0	-	0	-	-
COc1cc(C)ccc1OCCOCCOc1ccc([N+](=O)[O-])cc1	0	0	0	0	-
O=c1[nH]c2ccc(NS(=O)(=O)c3ccc(F)c(Cl)c3)cc2[nH]1	63.4	-	0	-	0
CCC1(C)Cc2c(sc3[nH]c(=S)[nH]c(=S)c23)CO1 (centres undefined)	0	-	0	-	-
CCc1nc(C)cn1S(=O)(=O)c1ccc2c(c1)OCCO2	0	-	0	-	-
Cc1cc(-c2nnc(SCC(=O)Nc3ccc(F)cc3F)n2N)n[nH]1	0	-	0	-	-
O=C(COc1cccc(C(F)(F)F)c1)N1CCN(c2ccccc2O)CC1	0	0	0	0	-
CN(C)c1cc(Nc2ccc(O)cc2)c([N+](=O)[O-])c2nonc12	0	-	0	-	-
O=S(=O)(Nc1ccccc1N1CCCCC1)c1ccc(F)cc1	68.7	-	0	-	0
SMILES	PfGluPho inh	G6PDH counter	HKDC1 inh	Diaphorase inh	PfG6PD confirm	others
Cc1cc(C)c(C)c(Cn2c(CO)nc3ccccc32)c1C	69	0	0	0	0
COc1cc2c(cc1OC)C(Cc1ccccc1[N+](=O)[O-])=NCC2	0	-	0	-	0
Cc1ccc(-n2nc3c(c2NC(=O)C(C)C)CS(=O)(=O)C3)c(C)c1	0	-	0	-	-
O=C(Nc1sc2c(c1C(=O)O)CCCCC2)c1ccccc1F	62	0	0	0	0
COCCCNC(=O)c1ccc2c3c(onc13)-c1ccccc1C2=O	0	-	0	-	-
C[C@H]1CCCCO[C@H](CN(C)Cc2ccccc2)[C@@H](C)CN([C@@H](C)CO)C(=O)c2cc(NC(=O)CCC(F)(F)F)ccc2O1	0	-	-	-	-
CCC(C)(C)NC(=O)C(c1ccc(C)cc1)N(Cc1cccs1)C(=O)c1ccc2c(c1)OCCO2 (centres undefined)	62	0	0	0	0
Nc1cc(S(=O)(=O)Nc2cc(Cl)ccc2Cl)ccc1N1CCOCC1	61.2	-	0	-	0
CN(Cc1ccco1)S(=O)(=O)c1nnc(NC(=O)c2cccc(Cl)c2)s1	86	-	0	-	0
CCN1CCN(C(=O)c2ccc(N3CC4CC(C3)c3cccc(=O)n3C4)c(NC(=O)c3cc(OC)cc(OC)c3)c2)CC1 (centres undefined)	0	-	0	-	-
Cc1ccc(-n2c(SCC(=O)O)nc3c(sc(=S)n3-c3ccc(C)c(C)c3)c2=O)cc1	75	-	0	-	0
COc1cc(C2CC(=O)N3CN(Cc4ccco4)CSC3=C2C#N)ccc1OCc1ccccc1 (centres undefined)	60.3	0	0	0	0
COc1cc(NC2CCCCC2O)c2nc(-c3ccc(Cl)cc3)ccc2c1 (centres undefined)	61.2	-	0	-	0
CC(=O)Nc1ccc2nc(-c3ccccn3)[nH]c2c1	0	0	0	0	-
COc1cc(N)c2ncccc2c1SC	66	-	-	-	62	Diaphorase 10uM=0;Diaphorase 30uM=0
Cc1ccc2nc(-c3cccc(N)c3)[nH]c2c1	61.9	0	0	0	0
Cc1cc(C)c2c(n1)sc1c(N3CCN(C)CC3)ncnc12	0	-	0	-	-
COC(=O)C1=C(C)NC(C)=C(C(=O)OCC(C)C)C1c1ccccc1[N+](=O)[O-] (centres undefined)	61.6	-	0	-	0
N#Cc1c(F)cccc1N1CCN(Cc2ccc3c(c2)OCO3)CC1	0	-	0	-	-
CCOC(=O)c1c(CSc2ccccc2)n(C)c2cc(Br)c(OC)c(O)c12	0	-	0	-	-
CCc1ccc(/C=N/n2c(COc3ccccc3)n[nH]c2=S)cc1	0	-	0	-	-
CSc1cnn(Cc2ccccc2)c(=O)c1SCc1ccccc1	65.5	0	0	0	0
CN(CCOc1ccc(Cl)cc1)C(=O)c1cc(-c2ccco2)nc2ccccc12	0	-	0	-	-
CCOC(=O)C1(Cc2ccccc2Cl)CCN(C(=O)CCn2ccnc2C)CC1	0	0	0	0	-
CC(C)c1ccc2nc(SCC(=O)NCC3CCCO3)c(C#N)cc2c1 (centres undefined)	0	-	0	-	-
SMILES	PfGluPho inh	G6PDH counter	HKDC1 inh	Diaphorase inh	PfG6PD confirm	others
Cc1cccc(OCCn2c(=S)[nH]c3ccccc32)c1	68.2	0	0	0	0
c1cncc(-c2nc3cc4ccccc4cc3[nH]2)c1	62	0	0	0	0
CCOC(=O)c1cnc2ccc(C)cc2c1NCCO	0	0	0	0	-
CO/N=C/c1ccc(Oc2ccc([N+](=O)[O-])cc2[N+](=O)[O-])c(OC)c1	94	0	0	0	0
O=C(Nc1nnc(CSCc2ccccc2F)s1)c1cccc([N+](=O)[O-])c1	61.1	0	0	0	0
Cc1no[n+]([O-])c1COc1cccc(/C=N/Nc2nncn2N)c1	100	-	0	-	55	Diaphorase 10uM=0;Diaphorase 30uM=0
Cc1ccc(-n2nc(C(=O)N3CCOCC3)cc2-c2ccc(Cl)cc2)cc1	59.8	0	0	0	0
COc1cc2cc(NC(C)=O)cc(NCc3ccccc3)c2cc1OC	0	-	0	-	-

Source: PubChem (Sanford-Burnham Center for Chemical Genomics)
